Activity calls are given as the source filed them. The calls are words filed in the database; no cut-off is given here.
Tests used:
Jurkat [1] = assay: Cell cycle arrest in human Jurkat E6-1 cells assessed as accumulation at G0/G1 phase at 2.5 uM after 24 hrs by FACS flow cytometry; assay type: functional
In short: (§1)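 Jurkat E6 cells cultured in RPMI 1640 with 10% FBS at 37 °C, 5% CO2. Compounds serially diluted in medium, starting 50% above the M21 IC50. 4.0 × 10^5 cells were exposed for 24 h. Cells were washed with PBS, chicken red blood cells added as internal standard, and fixed in ice-cold EtOH. After 1 h on ice in PBS with 1 μg/mL DAPI, phase distribution was read by flow cytometry. DMSO-treated cells served as control.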

Jurkat [2] = assay: Cell cycle arrest in human Jurkat E6-1 cells assessed as accumulation at S phase at 2.5 uM after 24 hrs by FACS flow cytometry; assay type: functional
In short: (§2)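 Jurkat E6 cells grown in RPMI 1640 with 10% FBS at 37 °C, 5% CO2. Compounds were serially diluted in medium starting 50% above the M21 IC50. 4.0 × 10^5 cells were exposed for 24 h, then washed and spiked with chicken red blood cells as internal standard. Cells were fixed in ice-cold ethanol, stained with 1 μg/mL DAPI on ice for 1 h, and phase distribution was read by flow cytometry. The control was 0.5% DMSO.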

Jurkat [3] = assay: Cell cycle arrest in human Jurkat E6-1 cells assessed as accumulation at G2/M phase at 2.5 uM after 24 hrs by FACS flow cytometry; assay type: functional; in short: as §2
M21 [4] = assay: Induction of DNA damage response in human M21 cells assessed as phosphorylation of H2AX into gammaH2AX at IC50 after 24 hrs by DAPI staining-based immunofluorescence assay; assay type: functional, cell-based
In short: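 M21 cells (1 × 10^5) on fibronectin-coated coverslips, grown 24 h, then exposed to agent for 24 h at 37 °C; 0.5% DMSO control. Fixed with 3.7% formaldehyde and permeabilized with 0.1% saponin/3% BSA. Probed with mouse anti-H2AX pS139 antibody for 2 h at room temperature. Nuclei counterstained with DAPI; nuclear γH2AX foci viewed by epifluorescence microscopy.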

HT-1080 [5] = assay: Antitumor activity against human HT1080 cells xenografted in chicken chorioallantoic membrane assessed as inhibition of tumor growth at 30 ug per egg, iv administered on day 11 measured on day 17 by CAM assay; assay type: functional
In short: (§3)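 HT-1080 fibrosarcoma cells (3.5 × 105/egg) were applied onto freshly exposed CAM of fertilized chicken eggs. On day 11, drug from a DMSO stock was diluted in Cremophor EL/99% ethanol/PBS (1/1/14 v/v) and 100 μL was injected into a vein under the CAM. Groups of 10–12 eggs were kept to day 17, embryos were euthanized at 4 °C for ≥4 h, and tumor wet weight was recorded.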

[6] = Toxicity in fertilized chicken embryo assessed as mortality rate at 30 ug per egg, iv administered on day 11 measured on day 17 by CAM assay; assay type: organism-based, Gallus gallus; conditions: in vivo, read-out: Activity
In short: (§4)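 Fertilized chicken eggs grafted on the CAM with HT-1080 cells (3.5 × 105/egg) received a 100 μL intravenous injection under the CAM on day 11. The drug was diluted in Cremophor EL/99% ethanol/PBS (1/1/14 v/v). Groups held 10–12 eggs and were incubated until day 17, when dead embryos and signs of toxicity were counted per group.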

HT-29 = assay: Cytotoxicity against human HT-29 cells after 48 hrs by SRB assay; assay type: functional, cell-based; conditions: HT-29, 48 h
In short: (§5)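 NCI sulforhodamine B protocol. Cells were grown in high-glucose DMEM with 5% FBS and seeded per well at 4 × 10^3 (HT-29), 3.5 × 10^3 (M21) or 3 × 10^3 (MCF-7), then allowed 24 h to attach. Serial dilutions from 200 μM to 780 nM final were applied in DMSO <0.5% for 48 h. Cells were fixed with cold TCA (10% final) and stained with SRB, with absorbance read at 530–568 nm. Growth inhibition was computed against day-0 plates, giving the 50% inhibitory concentration. At least two experiments in triplicate, CV <10%.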

M21 [7] = assay: Cytotoxicity against human M21 cells after 48 hrs by SRB assay; assay type: functional, cell-based; conditions: M21, 48 h; in short: as §5
MCF7 = assay: Cytotoxicity against human MCF7 cells after 48 hrs by SRB assay; assay type: functional, cell-based; conditions: MCF7, 48 h; in short: as §5
Jurkat [8] = assay: Cell cycle arrest in human Jurkat E6-1 cells assessed as accumulation at G0/G1 phase at 0.60 uM after 24 hrs by FACS flow cytometry; assay type: functional; in short: as §1
Jurkat [9] = assay: Cell cycle arrest in human Jurkat E6-1 cells assessed as accumulation at S phase at 0.60 uM after 24 hrs by FACS flow cytometry; assay type: functional; in short: as §2
Jurkat [10] = assay: Cell cycle arrest in human Jurkat E6-1 cells assessed as accumulation at G2/M phase at 0.60 uM after 24 hrs by FACS flow cytometry; assay type: functional; in short: as §1
HT-1080 [11] = assay: Antitumor activity against human HT1080 cells xenografted in chicken chorioallantoic membrane assessed as inhibition of tumor growth at 1 ug per egg, iv administered on day 11 measured on day 17 by CAM assay; assay type: functional; in short: as §3
[12] = Toxicity in fertilized chicken embryo assessed as mortality rate at 1 ug per egg, iv administered on day 11 measured on day 17 by CAM assay; assay type: organism-based, Gallus gallus; conditions: in vivo, read-out: Activity; in short: as §4
Jurkat [13] = assay: Cell cycle arrest in human Jurkat E6-1 cells assessed as accumulation at S phase at 23 uM after 24 hrs by FACS flow cytometry; assay type: functional; in short: as §2
Jurkat [14] = assay: Cell cycle arrest in human Jurkat E6-1 cells assessed as accumulation at G2/M phase at 23 uM after 24 hrs by FACS flow cytometry; assay type: functional; in short: as §2
Jurkat [15] = assay: Cell cycle arrest in human Jurkat E6-1 cells assessed as accumulation at G0/G1 phase at 23 uM after 24 hrs by FACS flow cytometry; assay type: functional; in short: as §1
Jurkat [16] = assay: Cell cycle arrest in human Jurkat E6-1 cells assessed as accumulation at S phase at 200 uM after 24 hrs by FACS flow cytometry; assay type: functional; in short: as §2
Jurkat [17] = assay: Cell cycle arrest in human Jurkat E6-1 cells assessed as accumulation at G2/M phase at 200 uM after 24 hrs by FACS flow cytometry; assay type: functional; in short: as §2
Jurkat [18] = assay: Cell cycle arrest in human Jurkat E6-1 cells assessed as accumulation at G0/G1 phase at 200 uM after 24 hrs by FACS flow cytometry; assay type: functional; in short: as §1
Jurkat [19] = assay: Cell cycle arrest in human Jurkat E6-1 cells assessed as accumulation at S phase at 19 uM after 24 hrs by FACS flow cytometry; assay type: functional; in short: as §2
Jurkat [20] = assay: Cell cycle arrest in human Jurkat E6-1 cells assessed as accumulation at G2/M phase at 19 uM after 24 hrs by FACS flow cytometry; assay type: functional; in short: as §2
Jurkat [21] = assay: Cell cycle arrest in human Jurkat E6-1 cells assessed as accumulation at G0/G1 phase at 19 uM after 24 hrs by FACS flow cytometry; assay type: functional; in short: as §1
Jurkat [22] = assay: Cell cycle arrest in human Jurkat E6-1 cells assessed as accumulation at G0/G1 phase at 176 uM after 24 hrs by FACS flow cytometry; assay type: functional; in short: as §1
Jurkat [23] = assay: Cell cycle arrest in human Jurkat E6-1 cells assessed as accumulation at S phase at 176 uM after 24 hrs by FACS flow cytometry; assay type: functional; in short: as §2
Jurkat [24] = assay: Cell cycle arrest in human Jurkat E6-1 cells assessed as accumulation at G2/M phase at 176 uM after 24 hrs by FACS flow cytometry; assay type: functional; in short: as §2
Jurkat [25] = assay: Cell cycle arrest in human Jurkat E6-1 cells assessed as accumulation at G0/G1 phase at 59 uM after 24 hrs by FACS flow cytometry; assay type: functional; in short: as §1
Jurkat [26] = assay: Cell cycle arrest in human Jurkat E6-1 cells assessed as accumulation at S phase at 59 uM after 24 hrs by FACS flow cytometry; assay type: functional
In short: (§6)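 Jurkat E6 T-lymphoblasts in RPMI 1640 with 10% FBS, 37 °C, 5% CO2. […] Chicken red blood cells were added as internal standard. Cells were fixed in ice-cold EtOH and stained with 1 μg/mL DAPI on ice for 1 h before flow cytometry of phase distribution. Vehicle control was 0.5% DMSO.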

Jurkat [27] = assay: Cell cycle arrest in human Jurkat E6-1 cells assessed as accumulation at G2/M phase at 59 uM after 24 hrs by FACS flow cytometry; assay type: functional; in short: as §2
Jurkat [28] = assay: Cell cycle arrest in human Jurkat E6-1 cells assessed as accumulation at G0/G1 phase at 3.5 uM after 24 hrs by FACS flow cytometry; assay type: functional; in short: as §1
Jurkat [29] = assay: Cell cycle arrest in human Jurkat E6-1 cells assessed as accumulation at S phase at 3.5 uM after 24 hrs by FACS flow cytometry; assay type: functional; in short: as §6
Jurkat [30] = assay: Cell cycle arrest in human Jurkat E6-1 cells assessed as accumulation at G2/M phase at 3.5 uM after 24 hrs by FACS flow cytometry; assay type: functional; in short: as §2

CCNC(=O)Nc1ccc(S(=O)(=O)Oc2ccccc2C)cc1
Activity (Jurkat [1]): 23%
Activity (Jurkat [2]): 61%
Activity (Jurkat [3]): 16%
Activity (M21 [4]): Active
TGI (HT-1080 [5]): 68%
mortality at 6 days [6]: 9%
IC50 (HT-29): 12 µM
IC50 (M21 [7]): 3.1 µM
IC50 (MCF7): 4.5 µM

CCc1ccccc1OS(=O)(=O)c1cccc(NC(=O)NCCCl)c1
IC50 (HT-29): 4.3 µM
IC50 (M21 [7]): 4.8 µM
IC50 (MCF7): 5.3 µM

CCCc1ccccc1OS(=O)(=O)c1ccc(NC(=O)NCC)cc1
Activity (Jurkat [8]): 12%
Activity (Jurkat [9]): 81%
Activity (Jurkat [10]): 7%
Activity (M21 [4]): Active
TGI (HT-1080 [5]): 65%
mortality at 6 days [6]: 10%
IC50 (HT-29): 2.4 µM
IC50 (M21 [7]): 0.8 µM
IC50 (MCF7): 1.3 µM

COc1ccc(/C=C\c2cc(OC)c(OC)c(OC)c2)cc1O [COMBRETASTATIN A4]
TGI (HT-1080 [11]): 49%
mortality at 6 days [12]: 21%

CCCc1ccccc1NS(=O)(=O)c1cccc(NC(=O)NCC)c1
Activity (Jurkat [13]): 43%
Activity (Jurkat [14]): 18%
IC50 (HT-29): 41 µM
IC50 (M21 [7]): 60 µM
IC50 (MCF7): 40 µM
Activity (Jurkat [15]): 39%

Cc1ccccc1NS(=O)(=O)c1ccc(NC(=O)NCCCCl)cc1
Activity (Jurkat [16]): 38%
Activity (Jurkat [17]): 15%
IC50 (HT-29): 64 µM
IC50 (M21 [7]): > 200 µM
IC50 (MCF7): > 200 µM
Activity (Jurkat [18]): 47%

CCc1ccccc1OS(=O)(=O)c1cccc(NC(=O)NCCCCl)c1
Activity (Jurkat [19]): 38%
Activity (Jurkat [20]): 17%
IC50 (M21 [7]): 24 µM
Activity (Jurkat [21]): 45%

CCNC(=O)Nc1ccc(S(=O)(=O)Nc2ccccc2C)cc1
Activity (Jurkat [22]): 31%
Activity (Jurkat [23]): 55%
Activity (Jurkat [24]): 14%
IC50 (HT-29): > 200 µM
IC50 (M21 [7]): > 200 µM
IC50 (MCF7): > 200 µM

CCNC(=O)Nc1ccc(S(=O)(=O)Nc2ccccc2CC)cc1
Activity (Jurkat [25]): 21%
Activity (Jurkat [26]): 41%
Activity (Jurkat [27]): 38%
IC50 (M21 [7]): 90 µM

CCNC(=O)Nc1ccc(S(=O)(=O)Oc2ccc(O)cc2)cc1
Activity (Jurkat [28]): 21%
Activity (Jurkat [29]): 63%
Activity (Jurkat [30]): 16%
IC50 (HT-29): 12 µM
IC50 (M21 [7]): 4.3 µM
IC50 (MCF7): 8 µM

Source: ChEMBL document CHEMBL2163200, “Synthesis, biological evaluation, and structure-activity relationships of novel substituted N-phenyl ureidobenzenesulfonate derivatives blocking cell cycle progression in S-phase and inducing DNA double-strand breaks” (J Med Chem, 2012)
